# Assay results from ChEMBL document CHEMBL1125056, “Heterosubstituted anthracene-9,10-dione analogues. The synthesis and antitumor evaluation of 5,8-bis[(aminoalkyl)amino]naphtho[2,3-b] thiophene-4,9-diones” (1990).
# Assays:
# [1] = test system: P388 leukemia (mouse); assay: T/C in % was determined against P388 murine leukemia cells at a dose of 100 x1 mg/kg; Toxic
# [2] = test system: P388 leukemia (mouse); assay: T/C in % was determined against P388 murine leukemia cells at a dose of 50 x2 mg/kg; 60 - day survivors =0/6
# [3] = test system: L1210; assay: T/C in % was determined against L1210 murine leukemia cells at a dose of 25 x3 mg/kg; 60 - day survivors =0/6; assay type: functional, Mus musculus
# [4] = test system: L1210; assay: T/C in % was determined against L1210 murine leukemia cells at a dose of 50 x3 mg/kg; 60 - day survivors =0/6; assay type: functional, Mus musculus
# [5] = test system: P388 leukemia (mouse); assay: T/C in % was determined against P388 murine leukemia cells at a dose of 25 x2 mg/kg; 60 - day survivors =0/6
# [6] = test system: L1210; assay: Compound was tested for the concentration required to inhibit L1210 murine leukemia cell growth by 50% of control; assay type: functional; details: Mus musculus, read-out: ID50 (the source's name)
# How it was run: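 L1210 cells grown in suspension in McCoy's 5A with 10% horse serum, glutamine, penicillin and streptomycin at 37 °C in 10% CO2. Drug was added from DMSO to 5 × 10^4 cells/mL at final 0.01, 0.1 and 10 μg/mL. After 72 h continuous exposure, cells were counted on a Coulter counter.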
# [7] = test system: L1210; assay: T/C in % was determined against L1210 murine leukemia cells at a dose of 12.5 x3 mg/kg; assay type: functional, Mus musculus
# [8] = test system: L1210; assay: T/C in % was determined against L1210 murine leukemia cells at a dose of 25 x3 mg/kg; 60 - day survivors =1/6; assay type: functional, Mus musculus
# [9] = test system: L1210; assay: T/C in % was determined against L1210 murine leukemia cells at a dose of 50 x3 mg/kg
# [10] = test system: L1210; assay: T/C in % was determined against L1210 murine leukemia cells at a dose of 6.25 x3 mg/kg; 60 - day survivors =1/6; assay type: functional, Mus musculus
# [11] = test system: L1210; assay: T/C in % was determined against L1210 murine leukemia cells at a dose of 25x3 mg/kg; 60 - day survivors =3/6; assay type: functional, Mus musculus
# [12] = test system: L1210; assay: T/C in % was determined against L1210 murine leukemia cells at a dose of 8 x3 mg/kg; 60 - day survivors =1/6; assay type: functional, Mus musculus
# [13] = test system: L1210; assay: T/C in % was determined against L1210 murine leukemia cells at a dose of 12.5 x2 mg/kg; 60 - day survivors =1/6; assay type: functional, Mus musculus
# [14] = test system: L1210; assay: T/C in % was determined against L1210 murine leukemia cells at a dose of 4 x3 mg/kg 60 - day survivors =3/6; assay type: functional, Mus musculus
# [15] = test system: L1210; assay: T/C in % was determined against L1210 murine leukemia cells at a dose of 12.5x2 mg/kg; 60 - day survivors =0/6; assay type: functional, Mus musculus
smiles,measurement,setting,value
CN(C)CCNc1ccc(NCCN(C)C)c2c1C(=O)c1ccsc1C2=O,T/C,[1],Toxic
same,T/C,[2],128%
same,T/C,[3],107%
same,T/C,[4],109%
same,T/C,[5],108%
same,IC50,[6],0.038 µg/mL
O=C1c2ccccc2C(=O)c2c(NCCNCCO)ccc(NCCNCCO)c21 [AMETANTRONE],T/C,[7],177%
same,T/C,[8],203%
same,T/C,[9],146%
O=C1c2ccsc2C(=O)c2c(NCCNCCO)ccc(NCCNCCO)c21,T/C,[10],403%
same,IC50,[6],0.064 µg/mL
same,T/C,[11],333%
NCCNc1ccc(NCCN)c2c1C(=O)c1ccsc1C2=O,T/C,[12],400%
same,IC50,[6],0.026 µg/mL
same,T/C,[13],386%
same,T/C,[14],325%
O=C1c2ccsc2C(=O)c2c(NCCBr)ccc(NCCBr)c21,IC50,[6],5.2 µg/mL
O=C1c2ccsc2C(=O)c2c(NCCN3CC3)ccc(NCCN3CC3)c21,T/C,[15],104%
same,T/C,[2],114%
same,T/C,[5],112%
same,IC50,[6],0.0035 µg/mL
O=C1c2ccsc2C(=O)c2c(NCCO)ccc(NCCO)c21,IC50,[6],> 10 µg/mL
